Consider 29 compounds from ChEMBL document CHEMBL4715841, “Discovery of dihydropyrazino-benzimidazole derivatives as metabotropic glutamate receptor-2 (mGluR2) positive allosteric modulators (PAMs)” (Eur J Med Chem, 2020).

Sequence of Metabotropic glutamate receptor 2 (Q14416 whole entry): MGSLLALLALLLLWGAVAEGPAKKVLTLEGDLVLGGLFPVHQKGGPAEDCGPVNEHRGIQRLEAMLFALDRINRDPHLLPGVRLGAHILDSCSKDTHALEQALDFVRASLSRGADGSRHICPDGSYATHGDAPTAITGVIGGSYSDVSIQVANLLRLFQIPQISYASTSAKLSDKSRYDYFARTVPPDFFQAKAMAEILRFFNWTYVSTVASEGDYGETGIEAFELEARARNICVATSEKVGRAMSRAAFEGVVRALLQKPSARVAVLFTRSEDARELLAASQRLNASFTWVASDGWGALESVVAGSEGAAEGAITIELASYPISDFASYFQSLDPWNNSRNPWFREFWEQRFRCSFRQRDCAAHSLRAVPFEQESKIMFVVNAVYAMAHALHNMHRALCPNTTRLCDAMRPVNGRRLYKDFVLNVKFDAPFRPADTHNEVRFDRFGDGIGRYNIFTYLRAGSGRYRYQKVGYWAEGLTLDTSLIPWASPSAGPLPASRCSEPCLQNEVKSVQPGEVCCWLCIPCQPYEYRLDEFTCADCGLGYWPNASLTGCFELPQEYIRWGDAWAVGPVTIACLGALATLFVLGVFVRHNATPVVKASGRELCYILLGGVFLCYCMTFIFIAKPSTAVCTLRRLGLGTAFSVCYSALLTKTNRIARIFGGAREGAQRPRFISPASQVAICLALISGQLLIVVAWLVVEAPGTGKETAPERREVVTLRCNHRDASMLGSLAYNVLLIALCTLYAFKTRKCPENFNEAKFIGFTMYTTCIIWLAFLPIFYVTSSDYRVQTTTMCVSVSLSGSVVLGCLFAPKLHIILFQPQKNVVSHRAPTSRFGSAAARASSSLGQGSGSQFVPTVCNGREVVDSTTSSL
Sequence of Cytochrome P450 2C19 (P33261 whole entry, canonical isoform): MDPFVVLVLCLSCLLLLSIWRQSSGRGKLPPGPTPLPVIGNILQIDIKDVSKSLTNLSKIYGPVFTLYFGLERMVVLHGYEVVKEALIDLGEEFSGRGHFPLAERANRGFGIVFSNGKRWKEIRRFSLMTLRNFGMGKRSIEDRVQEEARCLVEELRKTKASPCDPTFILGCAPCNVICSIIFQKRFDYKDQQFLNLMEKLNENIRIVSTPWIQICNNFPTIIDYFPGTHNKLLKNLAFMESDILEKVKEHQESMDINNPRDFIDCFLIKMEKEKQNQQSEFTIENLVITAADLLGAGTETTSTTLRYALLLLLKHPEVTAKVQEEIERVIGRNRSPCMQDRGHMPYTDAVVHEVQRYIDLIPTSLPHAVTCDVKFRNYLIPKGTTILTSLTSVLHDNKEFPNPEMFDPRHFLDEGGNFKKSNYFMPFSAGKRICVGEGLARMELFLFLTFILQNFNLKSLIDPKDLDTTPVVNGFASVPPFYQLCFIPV

The target in one assay is Cytochrome P450 2C19 (Homo sapiens, UniProt P33261). Description: Inhibition of CYP2C19 (unknown origin). Type of assay: ADME. An outline of the steps:
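Isoform-specific CYP450 inhibition, reported as IC50 in µM.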
By IC50 is commonly meant the concentration that inhibits the measured activity by half. A lower IC50 goes with higher potency. `O=C1c2nc3ccccc3n2CCN1CCCCOc1ccc(OC(F)(F)F)cc1`: the IC50 was > 10 µM.

A further assay has as its target Metabotropic glutamate receptor 2 (Homo sapiens, UniProt Q14416).
A word on the EC50: it is the concentration that produces a half-maximal response. A higher EC50 goes with a need for much substance. `O=C1c2nc3ccccc3n2CCN1CCCCOc1ccc(F)cc1F` returned an EC50 of 0.05 µM.
Consider `c1ccc(SCCCN2CCn3c(nc4ccccc43)C2)cc1`, for which it took 0.26 µM to reach a half-maximal effect (EC50).
Regarding `Fc1cc(C(F)(F)F)ccc1CCCCN1CCn2c(nc3ccccc32)C1`, the response was half-maximal at 0.97 µM (EC50).
Turning to `Clc1ccc(OCCCN2CCn3c(nc4ccccc43)C2)cc1Cl`, the response was half-maximal at 0.07 µM (EC50).
On to `Fc1ccc(SCCCN2CCn3c(nc4ccccc43)C2)c(F)c1`, for which the 50% effective concentration (EC50) came to 0.35 µM.
In turn, `Brc1ccc(SCCCN2CCn3c(nc4ccccc43)C2)cc1` returned an EC50 of 0.27 µM.
Regarding `N#Cc1ccc(CCCCN2CCn3c(nc4ccccc43)C2)cc1`, the EC50 was determined as 2.4 µM.
Same read-out and setting: for `Fc1ccc(OCCCN2CCn3c(nc4ccccc43)C2)cc1Cl` the value was 0.17 µM.
`O=C1c2nc3ccccc3n2CCN1CCCCOc1ccc(Cl)cc1` registered a half-maximal effective concentration (EC50) of 0.07 µM.
For the compound `Clc1ccc(SCCCN2CCn3c(nc4ccccc43)C2)cc1`, the midpoint of the response, the EC50, lay at 0.55 µM.
Same read-out and setting: for `Fc1ccc(SCCCN2CCn3c(nc4ccccc43)C2)cc1F` the value was 0.09 µM; for `c1ccc(CCCCCN2CCn3c(nc4ccccc43)C2)cc1`, 0.13 µM.
On to `Fc1cccc(CCN2CCn3c(nc4ccccc43)C2)c1`, for which the 50% effective concentration (EC50) is 4.7 µM.
Still for that read-out and setting: in the case of `COc1ccc(CCN2CCn3c(nc4ccccc43)C2)cc1` it was 2.74 µM; in that of `COc1ccccc1C1CCN(Cc2nc3ccccc3n2C)CC1`, 0.87 µM.
Same read-out and setting: in the case of `Fc1ccc(CCCCN2CCn3c(nc4ccccc43)C2)c(F)c1` it was 0.34 µM; in that of `O=C1c2nc3ccccc3n2CCN1CCCCOc1ccc(F)cc1Br`, 0.05 µM.
Still for that read-out and setting: for `O=C1c2nc3ccccc3n2CCN1CCCOc1ccc(Cl)c(Cl)c1` the value was 0.09 µM; for `O=C1c2nc3ccccc3n2CCN1CCCCOc1ccc(C(F)(F)F)cc1`, 0.04 µM; for `Cc1ccccc1OCCCCN1CCn2c(nc3ccccc32)C1=O`, 0.09 µM.
In turn, `Fc1cc(Cl)ccc1CCCCN1CCn2c(nc3ccccc32)C1` registered an EC50 of 0.54 µM.
Still for that read-out and setting: for `c1ccc(CCCCN2CCn3c(nc4ccccc43)C2)cc1` the value was 0.42 µM; for `Cc1ccc(CCN2CCn3c(nc4ccccc43)C2)cc1`, 2.43 µM; for `Fc1ccc(SCCCN2CCn3c(nc4ccccc43)C2)cc1`, 0.32 µM.
For `COc1ccc(CCCCN2CCn3c(nc4ccccc43)C2)cc1`, the EC50 is 2.28 µM.
The compound `Cn1c(CN2CCC(c3ccccc3F)CC2)nc2ccccc21` returned a concentration giving a half-maximal response (EC50) of 0.13 µM.
`Fc1ccc(OCCCN2CCn3c(nc4ccccc43)C2)cc1F` had an EC50 of 0.54 µM.
Same read-out and setting: for `COc1ccc(CCCCN2CCn3c(nc4ccccc43)C2)c(F)c1` the value was 1.21 µM.
